{"source": "ChEMBL document CHEMBL4842372", "about": "“Discovery of ARD-2585 as an Exceptionally Potent and Orally Active PROTAC Degrader of Androgen Receptor for the Treatment of Advanced Prostate Cancer” (J Med Chem, 2021)", "key": {"[1]": {"test_system": "LNCaP", "assay": "Growth inhibition of human LNCaP cells carrying AR T878A mutant assessed as cell viability by WST-8 assay", "type": "functional, cell-based"}, "[2]": {"assay": "Drug distribution in prostate gland of CB17:SCID mouse xenografted with human VCaP cells at 20 mg/kg, po measured at 24 hrs by LCMS analysis", "type": "ADME, organism-based", "conditions": "read-out: Drug uptake", "how_it_was_run": "(§1)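 Tumor-bearing male CB17 SCID mice (VCaP xenografts) given one 20 mg/kg oral dose in 100% PEG200, three mice per time point; plasma, tumor, liver, kidney, prostate and heart taken at 1, 6 and 24 h; tissues homogenised in water/acetonitrile, protein precipitated with cold acetonitrile, drug quantified by LC–MS/MS; ratios are tissue over plasma level.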"}, "[3]": {"assay": "Drug distribution in tumor of CB17:SCID mouse xenografted with human VCaP cells at 20 mg/kg, po measured at 24 hrs by LCMS analysis", "type": "ADME, organism-based, Neoplasm", "conditions": "read-out: Drug uptake", "how_it_was_run": "as §1"}, "[4]": {"test_system": "VCaP", "assay": "Antitumor activity against human VCaP cells xenografted in CB17:SCID mouse assessed as reduction in AR protein level in tumor at 10 mg/kg, po for 3 days measured at 3 hrs by Western blot analysis", "type": "functional", "conditions": "72 h, time 3 day", "how_it_was_run": "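Male CB17 SCID mice bearing subcutaneous VCaP tumors (5 × 10^6 cells in Matrigel); dosed by oral gavage in 100% PEG200 at 10 mg/kg daily for 3 days; tumors harvested 3, 6 and 24 h post-dose, lysed in RIPA, Western blot for AR with GAPDH loading control, bands quantified by densitometry relative to loading control.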"}, "[5]": {"assay": "Drug distribution in plasma of CB17:SCID mouse xenografted with human VCaP cells at 20 mg/kg, po measured at 1 hrs by LCMS analysis", "type": "ADME, organism-based", "how_it_was_run": "as §1"}, "[6]": {"assay": "Drug distribution in liver of CB17:SCID mouse xenografted with human VCaP cells at 20 mg/kg, po measured at 1 hrs by LCMS analysis", "type": "ADME, organism-based", "conditions": "read-out: Drug uptake", "how_it_was_run": "as §1"}, "[7]": {"assay": "Drug distribution in CB17:SCID mouse xenografted with human VCaP cells assessed as liver to plasma ratio at 20 mg/kg, po measured at 1 hrs by LCMS analysis", "type": "ADME, organism-based", "how_it_was_run": "as §1"}, "[8]": {"assay": "Drug distribution in CB17:SCID mouse xenografted with human VCaP cells assessed as prostate gland to plasma ratio at 20 mg/kg, po measured at 1 hrs by LCMS analysis", "type": "ADME, organism-based", "how_it_was_run": "as §1"}, "[9]": {"assay": "Drug distribution in heart of CB17:SCID mouse xenografted with human VCaP cells at 20 mg/kg, po measured at 1 hrs by LCMS analysis", "type": "ADME, organism-based", "conditions": "read-out: Drug uptake", "how_it_was_run": "as §1"}, "[10]": {"assay": "Drug distribution in CB17:SCID mouse xenografted with human VCaP cells assessed as liver to plasma ratio at 20 mg/kg, po measured at 6 hrs by LCMS analysis", "type": "ADME, organism-based", "how_it_was_run": "as §1"}, "[11]": {"assay": "Drug distribution in kidney of CB17:SCID mouse xenografted with human VCaP cells at 20 mg/kg, po measured at 6 hrs by LCMS analysis", "type": "ADME, organism-based", "conditions": "read-out: Drug uptake", "how_it_was_run": "as §1"}, "[12]": {"assay": "Drug distribution in CB17:SCID mouse xenografted with human VCaP cells assessed as kidney to plasma ratio at 20 mg/kg, po measured at 6 hrs by LCMS analysis", "type": "ADME, organism-based", "how_it_was_run": "as §1"}, "[13]": {"assay": "Drug distribution in CB17:SCID mouse xenografted with human VCaP cells assessed as prostate gland to plasma ratio at 20 mg/kg, po measured at 6 hrs by LCMS analysis", "type": "ADME, organism-based", "how_it_was_run": "as §1"}, "[14]": {"assay": "Drug distribution in CB17:SCID mouse xenografted with human VCaP cells assessed as heart to plasma ratio at 20 mg/kg, po measured at 6 hrs by LCMS analysis", "type": "ADME, organism-based", "how_it_was_run": "as §1"}, "[15]": {"assay": "Drug distribution in CB17:SCID mouse xenografted with human VCaP cells assessed as tumor to plasma ratio at 20 mg/kg, po measured at 24 hrs by LCMS analysis", "type": "ADME, organism-based", "how_it_was_run": "as §1"}, "[16]": {"assay": "Drug distribution in CB17:SCID mouse xenografted with human VCaP cells assessed as kidney to plasma ratio at 20 mg/kg, po measured at 24 hrs by LCMS analysis", "type": "ADME, organism-based", "how_it_was_run": "as §1"}, "[17]": {"assay": "Drug distribution in CB17:SCID mouse xenografted with human VCaP cells assessed as heart to plasma ratio at 20 mg/kg, po measured at 24 hrs by LCMS analysis", "type": "ADME, organism-based", "how_it_was_run": "as §1"}, "[18]": {"test_system": "VCaP", "assay": "Antitumor activity against human VCaP cells xenografted in CB17:SCID mouse assessed as tumor growth inhibition at 40 mg/kg, po treated for 37 days relative to control", "type": "functional", "conditions": "888 h, time 37 day, read-out: TGI"}, "[19]": {"target": "T1, Protein cereblon/Androgen receptor (Homo sapiens, UniProt P10275+Q96SW2)", "T1 sequence (P10275 whole entry, looked up)": "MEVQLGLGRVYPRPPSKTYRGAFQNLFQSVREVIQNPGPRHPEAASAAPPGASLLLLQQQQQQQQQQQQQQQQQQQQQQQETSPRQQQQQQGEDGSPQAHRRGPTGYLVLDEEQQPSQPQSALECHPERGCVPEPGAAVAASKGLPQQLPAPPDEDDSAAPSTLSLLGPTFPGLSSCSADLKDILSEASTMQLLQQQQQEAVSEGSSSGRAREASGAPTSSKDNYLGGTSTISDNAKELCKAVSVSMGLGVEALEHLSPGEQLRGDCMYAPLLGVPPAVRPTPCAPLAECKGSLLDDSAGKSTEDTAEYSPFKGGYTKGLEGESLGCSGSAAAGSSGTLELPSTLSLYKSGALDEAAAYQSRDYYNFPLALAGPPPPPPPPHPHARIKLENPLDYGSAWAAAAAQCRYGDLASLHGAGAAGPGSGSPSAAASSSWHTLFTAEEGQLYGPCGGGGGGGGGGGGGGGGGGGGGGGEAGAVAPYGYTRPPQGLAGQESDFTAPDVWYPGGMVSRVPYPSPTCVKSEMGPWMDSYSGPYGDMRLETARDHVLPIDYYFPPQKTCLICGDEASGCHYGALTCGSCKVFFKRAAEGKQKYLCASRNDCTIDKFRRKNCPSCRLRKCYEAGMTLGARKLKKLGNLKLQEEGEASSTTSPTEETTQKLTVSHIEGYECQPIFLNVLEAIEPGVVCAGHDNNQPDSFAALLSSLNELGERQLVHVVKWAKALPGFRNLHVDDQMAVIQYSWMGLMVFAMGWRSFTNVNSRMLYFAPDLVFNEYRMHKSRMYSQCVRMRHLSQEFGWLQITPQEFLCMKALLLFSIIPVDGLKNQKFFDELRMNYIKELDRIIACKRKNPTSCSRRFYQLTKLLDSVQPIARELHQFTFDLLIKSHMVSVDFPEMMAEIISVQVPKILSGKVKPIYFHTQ", "T1 sequence (Q96SW2 whole entry, looked up)": "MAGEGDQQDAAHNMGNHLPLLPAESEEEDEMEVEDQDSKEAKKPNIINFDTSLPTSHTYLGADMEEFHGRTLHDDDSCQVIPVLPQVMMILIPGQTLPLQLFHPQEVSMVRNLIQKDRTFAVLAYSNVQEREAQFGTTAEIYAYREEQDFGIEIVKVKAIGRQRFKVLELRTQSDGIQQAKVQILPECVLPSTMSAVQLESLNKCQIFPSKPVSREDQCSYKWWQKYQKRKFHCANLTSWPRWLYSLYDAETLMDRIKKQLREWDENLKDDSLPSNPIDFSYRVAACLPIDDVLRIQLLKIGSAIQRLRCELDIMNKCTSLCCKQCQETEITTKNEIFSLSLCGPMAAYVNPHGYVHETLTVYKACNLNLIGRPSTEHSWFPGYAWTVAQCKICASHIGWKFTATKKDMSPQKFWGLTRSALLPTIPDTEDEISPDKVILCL", "assay": "Protac activity at CRBN/AR in human MDA-PCa-2b cells assessed as reduction in AR protein level at 1 nM after 24 hrs by Western blot analysis relative to control", "type": "cell-based", "how_it_was_run": "(§2)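 Western blot of AR after 24 h exposure to a concentration series in ATCC-derived cells, all with 10% FBS at 37 °C and 5% CO2: LNCaP and 22Rv1 in RPMI1640, VCaP in DMEM with Glutamax, MDA-PCa-2b in F-12K. Lysis in RIPA with protease and phosphatase inhibitors, then 4–12% SDS-PAGE and PVDF transfer. Band minus background is normalised to GAPDH.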"}, "[20]": {"target": "T1, Protein cereblon/Androgen receptor", "assay": "Protac activity at CRBN/AR in human VCaP cells assessed as maximal AR degradation at 0.1 nM after 24 hrs by Western blot analysis relative to control", "type": "cell-based", "how_it_was_run": "as §2"}, "[21]": {"test_system": "Protein cereblon/Androgen receptor (Homo sapiens), P10275+Q96SW2 [T878A]", "assay": "Protac activity at CRBN/AR T878A mutant in human LNCaP cells assessed as maximal AR degradation at 0.3 nM after 24 hrs by Western blot analysis relative to control", "type": "cell-based", "how_it_was_run": "as §2"}, "[22]": {"test_system": "Protein cereblon/Androgen receptor (Homo sapiens), P10275+Q96SW2 [T878A]", "assay": "Protac activity at CRBN/AR T878A mutant in human LNCaP cells assessed as reduction in AR protein level at 3 nM after 24 hrs by Western blot analysis relative to control", "type": "cell-based", "how_it_was_run": "as §2"}, "[23]": {"test_system": "VCaP", "assay": "Potency index, ratio of ARV-110 IC50 to compound IC50 for reduction in AR degradation human VCaP cells after 24 hrs by Western blot analysis", "type": "functional"}, "[24]": {"test_system": "LNCaP", "assay": "Potency index, ratio of ARV-110 IC50 to compound IC50 for reduction in AR degradation human LNCaP cells after 24 hrs by Western blot analysis", "type": "functional"}, "[25]": {"assay": "Potency index, ratio of ARV-110 IC50 to compound IC50 for reduction in AR degradation human MDA-PCa-2b cells after 24 hrs by Western blot analysis relative to control", "type": "functional"}, "[26]": {"target": "Voltage-gated inwardly rectifying potassium channel KCNH2 (Homo sapiens, UniProt Q12809)", "sequence (Q12809 whole entry)": "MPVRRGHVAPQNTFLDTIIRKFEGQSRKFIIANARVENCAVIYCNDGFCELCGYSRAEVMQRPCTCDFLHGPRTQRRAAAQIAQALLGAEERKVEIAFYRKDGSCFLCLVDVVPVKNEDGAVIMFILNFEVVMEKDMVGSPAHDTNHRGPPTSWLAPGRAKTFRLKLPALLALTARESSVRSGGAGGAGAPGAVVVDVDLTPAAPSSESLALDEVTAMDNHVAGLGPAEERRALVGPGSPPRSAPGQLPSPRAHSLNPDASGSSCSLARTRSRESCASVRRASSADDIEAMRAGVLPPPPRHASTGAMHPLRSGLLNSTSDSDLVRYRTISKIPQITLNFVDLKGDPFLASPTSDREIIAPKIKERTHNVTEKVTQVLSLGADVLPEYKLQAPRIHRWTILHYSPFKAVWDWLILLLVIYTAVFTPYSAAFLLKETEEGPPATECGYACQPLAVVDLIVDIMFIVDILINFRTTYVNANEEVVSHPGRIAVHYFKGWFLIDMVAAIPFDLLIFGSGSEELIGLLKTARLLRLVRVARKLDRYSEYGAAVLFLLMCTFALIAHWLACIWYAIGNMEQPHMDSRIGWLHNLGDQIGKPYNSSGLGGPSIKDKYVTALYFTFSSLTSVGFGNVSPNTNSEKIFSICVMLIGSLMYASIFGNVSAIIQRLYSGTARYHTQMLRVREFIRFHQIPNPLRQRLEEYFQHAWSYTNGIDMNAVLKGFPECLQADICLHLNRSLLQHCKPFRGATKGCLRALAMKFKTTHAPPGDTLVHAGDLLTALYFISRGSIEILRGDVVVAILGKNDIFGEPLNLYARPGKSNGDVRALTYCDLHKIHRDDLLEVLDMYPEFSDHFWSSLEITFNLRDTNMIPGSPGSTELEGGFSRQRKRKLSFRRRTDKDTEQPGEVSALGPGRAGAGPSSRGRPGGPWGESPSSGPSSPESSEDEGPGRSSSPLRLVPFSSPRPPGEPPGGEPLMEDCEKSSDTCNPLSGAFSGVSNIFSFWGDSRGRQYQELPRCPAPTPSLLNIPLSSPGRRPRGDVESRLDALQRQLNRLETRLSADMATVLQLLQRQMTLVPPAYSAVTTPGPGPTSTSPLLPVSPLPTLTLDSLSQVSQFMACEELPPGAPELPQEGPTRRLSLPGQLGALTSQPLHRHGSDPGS", "assay": "Inhibition of human ERG up to 30 uM", "how_it_was_run": "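hERG potassium channel stably expressed in HEK 293 cells; current recorded by manual patch clamp at 0.3, 1, 3, 10 and 30 μM, in duplicate, for concentration–response.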"}, "[27]": {"target": "T1, Protein cereblon/Androgen receptor", "assay": "Protac activity at CRBN/AR in human VCaP cells assessed as reduction in AR protein level at 100 nM after 3 hrs in presence of MLN4924 by Western blot analysis"}}, "note": "The source made the active and inactive calls. The rule behind the calls is not given here."}
{"smiles": "CN(c1ccc(C#N)c(Cl)c1)[C@H]1CC[C@H](NC(=O)c2ccc(N3CCN(C4CN(c5ccc6c(c5)C(=O)N(C5CCC(=O)NC5=O)C6=O)C4)CC3)cc2)CC1", "note": "(some centres not stated)", "values": [{"measurement": "IC50", "setting": "[1]", "result": 16.2, "unit": "nM"}, {"measurement": "concentration at 24 h", "setting": "[2]", "result": 107, "unit": "ng/g"}, {"measurement": "concentration at 24 h", "setting": "[3]", "result": 301, "unit": "ng/g"}, {"measurement": "inhibition in vivo at 10 mg/kg", "setting": "[4]", "result": 78, "unit": "%"}, {"measurement": "concentration at 1 h", "setting": "[5]", "result": 70, "unit": "ng/mL"}, {"measurement": "concentration at 1 h", "setting": "[6]", "result": 2640, "unit": "ng/g"}, {"measurement": "Kp at 1 h", "setting": "[7]", "result": 37.7}, {"measurement": "Kp at 1 h", "setting": "[8]", "result": 0.4}, {"measurement": "concentration at 1 h", "setting": "[9]", "result": 210, "unit": "ng/g"}, {"measurement": "Kp at 6 h", "setting": "[10]", "result": 26.2}, {"measurement": "concentration at 6 h", "setting": "[11]", "result": 661, "unit": "ng/g"}, {"measurement": "Kp at 6 h", "setting": "[12]", "result": 4.9}, {"measurement": "Kp at 6 h", "setting": "[13]", "result": 0.6}, {"measurement": "Kp at 6 h", "setting": "[14]", "result": 2.5}, {"measurement": "Kp at 24 h", "setting": "[15]", "result": 1.4}, {"measurement": "Kp at 24 h", "setting": "[16]", "result": 1.7}, {"measurement": "Kp at 24 h", "setting": "[17]", "result": 3.2}, {"measurement": "inhibition in vivo at 40 mg/kg", "setting": "[18]", "result": 65.9, "unit": "%"}, {"measurement": "inhibition", "setting": "[19]", "result": "> 80", "unit": "%"}, {"measurement": "Emax", "setting": "[20]", "result": "> 95", "unit": "%"}, {"measurement": "Emax", "setting": "[21]", "result": "> 95", "unit": "%"}, {"measurement": "inhibition", "setting": "[22]", "result": 80, "unit": "%"}, {"measurement": "Ratio", "setting": "[23]", "result": 30}, {"measurement": "Ratio", "setting": "[24]", "result": 10}, {"measurement": "Ratio", "setting": "[25]", "result": 1000}, {"measurement": "inhibition (INH)", "setting": "[26]", "result": "Not Active"}, {"measurement": "Activity", "setting": "[27]", "result": "inactive"}]}
